In PMC3174055 (Biochemical Journal, 2011):
“And” between values parts separate entries of the source, which are not always exact repeats. Equal entries are not always repeated. Each block holds one molecule with its values, some of them ahead of it.

Legend:
[1] = Plasma pharmacokinetics in mice; assay type: in vivo, CD-1 mice; details: male, CD-1, mouse, ip, 10 mg/kg
[2] = system: HCT-116 xenograft; assay: HCT-116 tumour xenograft efficacy and toxicity; assay type: in vivo, Rag1−/− or NIH-III mice; details: QD×7, BEZ-235 10 mg/kg, A66 100 mg/kg
Summary of the method: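 HCT-116 xenografts from 5×10^6 cells s.c. in PBS, in SPF Rag1−/− or NIH-III mice. Once-daily i.p. dosing for 7 days from tumours of about 7 mm. Test compound in 20% hydroxypropyl-β-cyclodextrin; reference inhibitor at 10 mg/kg in 10% ethanol; vehicle controls. Caliper volumes by (L×w²)×π/6; daily weights; euthanasia if weight loss exceeded 20%.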

[3] = system: U87MG xenograft; assay: U87MG tumour xenograft efficacy and toxicity; assay type: in vivo, Rag1−/− or NIH-III mice; details: QD×14, BEZ-235 15 mg/kg, A66 100 mg/kg
Summary of the method: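 U87MG cells (5×10^6, s.c. in PBS) in SPF Rag1−/− or NIH-III mice; treatment started at tumours of about 7 mm. Daily i.p. dosing for 14 days (10 ml/kg, free base). Test compound in 20% hydroxypropyl-β-cyclodextrin; reference inhibitor in 10% ethanol; controls given vehicle. Caliper volume (L×w²)×π/6; daily body weight and toxicity checks; mice killed at >20% weight loss.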

[4] = system: SK-OV-3 xenograft; assay: SK-OV-3 tumour xenograft efficacy and toxicity; assay type: in vivo, Rag1−/− or NIH-III mice; details: QD×21, BEZ-235 15 mg/kg, A66 100 mg/kg
Summary of the method: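 SPF Rag1−/− or NIH-III mice, 5×10^6 SK-OV-3 cells s.c. in PBS; dosing began at about 7 mm tumours. I.p., 10 ml/kg. Test compound (20% hydroxypropyl-β-cyclodextrin): 100 mg/kg QD×21 or 75 mg/kg BID×16, injections ≥~8 h apart. Reference inhibitor (10% ethanol): 15 mg/kg QD×21. Vehicle controls; 7–8 mice/group. Caliper volume (L×w²)×π/6; daily body weight; final-day TGI; ANOVA-Bonferroni.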

[5] = system: panel of 110 protein kinases; assay: Protein kinase profiling, panel of 110 protein kinases; assay type: biochemical; details: 10 μM, Supplementary Figure S1
[6] = system: phosphorylation of Akt/PKB (Ser473, Thr308); assay: Insulin-stimulated activation of Akt/PKB in cell lines, Western blotting; assay type: cell-based; details: for inhibition of insulin-stimulated phosphorylation of Akt/PKB Ser473 and Thr308: cell lines that lack the H1047R mutation, drug 15 min, then 500 nM insulin 5 min; for inhibition of insulin-stimulated activation of Akt/PKB: MCF7 cells
Summary of the method: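 Cells serum-starved overnight, then exposed to test compound or DMSO vehicle for 15 min and stimulated with 500 nM insulin for 5 min. Lysates separated by SDS/PAGE, 20 μg protein per lane except T47D, SK-OV-3 and MCF7, and Western blotted for Akt/PKB phosphorylation.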

[7] = biological target: p110γ (Homo sapiens, UniProt P48736); assay: PI3K; assay type: biochemical; details: read-out: IC50 against p110γ; HTRF assay
[8] = biological target: p110α E545K (Homo sapiens, UniProt P42336, E545K); assay: PI3K; assay type: biochemical; details: read-out: IC50 against p110α E545K; HTRF assay
[9] = biological target: p110α H1047R (Homo sapiens, UniProt P42336, H1047R); assay: PI3K; assay type: biochemical; details: read-out: IC50 against p110α H1047R; HTRF assay
[10] = biological target: p110α (Homo sapiens, UniProt P42336); assay: PI3K; assay type: biochemical; details: read-out: IC50 against p110α; HTRF assay
[11] = system: Akt/PKB activation in PTEN-deficient cell lines; details: cited from earlier work
[12] = biological target: p110δ (Homo sapiens, UniProt O00329); assay: PI3K; assay type: biochemical; details: read-out: IC50 against p110δ; HTRF assay
Sequence of p110δ (O00329 whole entry): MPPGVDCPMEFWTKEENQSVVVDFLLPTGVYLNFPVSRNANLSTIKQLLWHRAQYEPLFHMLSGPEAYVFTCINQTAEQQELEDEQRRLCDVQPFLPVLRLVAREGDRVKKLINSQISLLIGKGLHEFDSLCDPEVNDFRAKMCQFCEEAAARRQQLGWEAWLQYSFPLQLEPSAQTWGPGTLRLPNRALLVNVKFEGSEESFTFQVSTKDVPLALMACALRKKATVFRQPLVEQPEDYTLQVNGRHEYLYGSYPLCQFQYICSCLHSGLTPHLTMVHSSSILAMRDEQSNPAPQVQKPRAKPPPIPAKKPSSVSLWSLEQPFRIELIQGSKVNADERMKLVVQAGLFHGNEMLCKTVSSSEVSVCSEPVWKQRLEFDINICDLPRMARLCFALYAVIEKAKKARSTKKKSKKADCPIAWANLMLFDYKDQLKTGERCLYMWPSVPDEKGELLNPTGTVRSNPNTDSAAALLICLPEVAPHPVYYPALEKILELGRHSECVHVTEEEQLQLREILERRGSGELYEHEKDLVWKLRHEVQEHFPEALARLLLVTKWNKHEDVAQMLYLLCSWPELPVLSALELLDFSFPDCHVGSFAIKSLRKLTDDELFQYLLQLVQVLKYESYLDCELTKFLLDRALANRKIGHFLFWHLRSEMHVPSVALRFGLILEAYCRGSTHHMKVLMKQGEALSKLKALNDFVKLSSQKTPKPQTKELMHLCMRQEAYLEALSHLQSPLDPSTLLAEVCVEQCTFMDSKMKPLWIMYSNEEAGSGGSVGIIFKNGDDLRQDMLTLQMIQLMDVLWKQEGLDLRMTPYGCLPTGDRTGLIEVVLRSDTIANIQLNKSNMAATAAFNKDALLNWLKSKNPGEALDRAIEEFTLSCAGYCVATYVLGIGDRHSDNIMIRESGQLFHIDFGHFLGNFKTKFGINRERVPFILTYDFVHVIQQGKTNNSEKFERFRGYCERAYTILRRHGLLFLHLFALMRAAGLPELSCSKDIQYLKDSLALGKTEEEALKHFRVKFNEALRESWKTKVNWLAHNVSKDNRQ
Sequence of p110δ (P27986 whole entry partner): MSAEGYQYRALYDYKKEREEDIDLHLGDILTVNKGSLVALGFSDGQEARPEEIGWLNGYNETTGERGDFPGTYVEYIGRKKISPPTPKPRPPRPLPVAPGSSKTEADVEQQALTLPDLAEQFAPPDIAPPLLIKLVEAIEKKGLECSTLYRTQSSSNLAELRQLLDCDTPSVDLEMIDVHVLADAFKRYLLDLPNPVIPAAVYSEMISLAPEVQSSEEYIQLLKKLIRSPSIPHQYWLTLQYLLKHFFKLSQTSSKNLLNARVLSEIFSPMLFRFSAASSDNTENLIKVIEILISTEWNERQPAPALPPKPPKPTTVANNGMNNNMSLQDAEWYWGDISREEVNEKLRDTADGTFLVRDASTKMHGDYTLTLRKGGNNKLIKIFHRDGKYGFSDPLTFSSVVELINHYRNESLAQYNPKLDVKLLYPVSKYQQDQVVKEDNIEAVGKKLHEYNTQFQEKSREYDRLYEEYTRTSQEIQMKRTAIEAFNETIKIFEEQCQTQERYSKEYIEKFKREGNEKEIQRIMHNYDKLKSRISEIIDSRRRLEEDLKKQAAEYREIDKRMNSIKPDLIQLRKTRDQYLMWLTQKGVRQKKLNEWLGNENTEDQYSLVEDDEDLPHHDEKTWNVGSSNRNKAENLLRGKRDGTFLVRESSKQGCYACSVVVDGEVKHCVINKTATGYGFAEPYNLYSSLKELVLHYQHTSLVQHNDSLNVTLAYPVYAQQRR

Sequence of p110γ (P48736 whole entry): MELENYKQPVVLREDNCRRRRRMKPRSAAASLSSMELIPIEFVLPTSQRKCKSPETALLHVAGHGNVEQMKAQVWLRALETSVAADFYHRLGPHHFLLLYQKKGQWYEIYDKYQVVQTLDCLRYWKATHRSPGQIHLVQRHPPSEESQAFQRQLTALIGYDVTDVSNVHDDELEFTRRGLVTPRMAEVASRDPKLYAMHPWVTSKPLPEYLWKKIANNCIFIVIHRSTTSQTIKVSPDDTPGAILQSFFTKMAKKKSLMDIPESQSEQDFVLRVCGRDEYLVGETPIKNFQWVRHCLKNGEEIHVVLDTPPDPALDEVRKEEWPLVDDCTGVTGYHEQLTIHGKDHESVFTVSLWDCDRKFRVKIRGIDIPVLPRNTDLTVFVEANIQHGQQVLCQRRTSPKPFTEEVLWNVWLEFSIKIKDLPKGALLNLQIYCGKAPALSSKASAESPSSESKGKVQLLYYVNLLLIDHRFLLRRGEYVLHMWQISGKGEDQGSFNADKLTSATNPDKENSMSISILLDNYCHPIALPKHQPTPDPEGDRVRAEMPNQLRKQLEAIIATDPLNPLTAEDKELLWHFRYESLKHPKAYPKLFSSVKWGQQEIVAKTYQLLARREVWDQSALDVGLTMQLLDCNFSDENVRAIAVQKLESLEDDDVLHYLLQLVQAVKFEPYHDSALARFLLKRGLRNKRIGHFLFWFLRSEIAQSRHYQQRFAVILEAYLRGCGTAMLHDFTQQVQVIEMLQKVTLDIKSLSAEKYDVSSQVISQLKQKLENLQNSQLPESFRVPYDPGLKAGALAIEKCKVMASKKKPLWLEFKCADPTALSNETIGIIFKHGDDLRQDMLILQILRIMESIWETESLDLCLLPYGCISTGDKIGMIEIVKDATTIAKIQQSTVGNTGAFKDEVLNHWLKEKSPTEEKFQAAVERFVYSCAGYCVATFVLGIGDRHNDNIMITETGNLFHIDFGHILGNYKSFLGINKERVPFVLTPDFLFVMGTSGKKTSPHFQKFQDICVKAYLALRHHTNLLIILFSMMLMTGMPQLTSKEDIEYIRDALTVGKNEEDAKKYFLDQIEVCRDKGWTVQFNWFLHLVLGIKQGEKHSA
Sequence of p110α (P42336 whole entry): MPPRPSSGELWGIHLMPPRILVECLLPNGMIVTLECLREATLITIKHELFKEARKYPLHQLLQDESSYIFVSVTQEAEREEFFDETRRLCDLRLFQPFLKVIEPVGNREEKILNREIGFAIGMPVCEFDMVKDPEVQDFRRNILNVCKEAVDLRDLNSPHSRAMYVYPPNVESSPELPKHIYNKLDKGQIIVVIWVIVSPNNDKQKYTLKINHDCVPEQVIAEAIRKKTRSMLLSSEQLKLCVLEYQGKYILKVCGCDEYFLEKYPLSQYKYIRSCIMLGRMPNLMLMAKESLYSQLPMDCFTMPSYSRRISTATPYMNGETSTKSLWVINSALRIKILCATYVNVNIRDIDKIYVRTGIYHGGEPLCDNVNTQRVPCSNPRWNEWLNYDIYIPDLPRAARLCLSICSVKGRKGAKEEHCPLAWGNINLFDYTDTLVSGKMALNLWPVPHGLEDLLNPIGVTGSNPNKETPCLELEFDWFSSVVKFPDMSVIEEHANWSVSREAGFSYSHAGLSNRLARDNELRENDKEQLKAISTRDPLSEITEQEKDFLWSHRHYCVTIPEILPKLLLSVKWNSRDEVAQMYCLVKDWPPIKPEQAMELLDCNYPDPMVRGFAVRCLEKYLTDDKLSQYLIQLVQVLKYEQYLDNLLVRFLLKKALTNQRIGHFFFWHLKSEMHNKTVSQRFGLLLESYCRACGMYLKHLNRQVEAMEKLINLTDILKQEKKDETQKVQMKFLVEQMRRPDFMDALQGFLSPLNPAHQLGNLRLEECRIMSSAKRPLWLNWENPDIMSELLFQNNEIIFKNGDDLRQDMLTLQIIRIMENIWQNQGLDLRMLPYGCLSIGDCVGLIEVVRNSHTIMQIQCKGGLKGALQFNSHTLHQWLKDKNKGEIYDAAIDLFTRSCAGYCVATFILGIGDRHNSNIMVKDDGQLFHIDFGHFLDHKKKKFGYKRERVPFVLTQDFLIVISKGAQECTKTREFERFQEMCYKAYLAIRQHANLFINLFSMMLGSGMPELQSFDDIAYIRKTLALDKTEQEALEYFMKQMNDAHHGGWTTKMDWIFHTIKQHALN
Sequence of p110α (P27986 whole entry partner): as the sequence (P27986 whole entry partner) above
Sequence of p110α H1047R (P42336 whole entry H1047R): as the sequence (P42336 whole entry) above, with H1047R counted along it
Sequence of p110α H1047R (P27986 whole entry partner): as the sequence (P27986 whole entry partner) above
Sequence of p110α E545K (P42336 whole entry E545K): as the sequence (P42336 whole entry) above, with E545K counted along it
Sequence of p110α E545K (P27986 whole entry partner): as the sequence (P27986 whole entry partner) above

Compound: Cn1c(=O)n(-c2ccc(C(C)(C)C#N)cc2)c2c3cc(-c4cnc5ccccc5c4)ccc3ncc21 [BEZ-235]
AUC [1]: 7.33 µM·h | Cmax [1]: 1860 nM | Tmax [1]: 0.25 h | half-life [1]: 2.73 h | BWL nadir (%) ([2]; HCT-116, intraperitoneal): −5.9±1.8% | Number of deaths/n ([2]; HCT-116, intraperitoneal): 0/7 | effect on tumour volume ([2]; HCT-116 xenograft): had no effect | effect on tumour volume / growth ([3]; U87MG xenograft): significantly reduced | BWL nadir (%) ([3]; U87MG, intraperitoneal): −8.4±5.4% | Number of deaths/n ([3]; U87MG, intraperitoneal): 0/5 | body weight loss / tolerability [4]: moderate body weight loss | BWL nadir (%) ([4]; intraperitoneal): −9.5±6.6% | Number of deaths/n ([4]; intraperitoneal): four and 4/7

Compound: Cc1ccccc1-n1c(Cn2cnc3c(N)ncnc32)nc2cccc(C)c2c1=O [IC87114]
inhibitory effects on panel of 110 protein kinases [5]: do not have any major effects | inhibition of insulin-stimulated phosphorylation of Akt/PKB Ser473 and Thr308 [6]: not inhibited

Compound: O=c1cc(N2CCOCC2)oc2c(-c3ccccc3)cccc12 [LY294002]
inhibition of phosphorylation of Akt/PKB Ser473 and Thr308 ([6]; all cell lines tested): sensitive | inhibition of insulin-stimulated phosphorylation of Akt/PKB Ser473 and Thr308 [6]: effective

IC50 [7]: 0.033 µM
Compound: Cc1ccc([N+](=O)[O-])cc1S(=O)(=O)N(C)/N=C/c1cnc2ccc(Br)cn12 [PIK-75]
inhibitory effects on panel of 110 protein kinases [5]: inhibited a large number of protein kinases | inhibition of insulin-stimulated activation of Akt/PKB [6]: partial inhibitory effect | inhibition of insulin-stimulated phosphorylation of Akt/PKB Ser473 and Thr308 [6]: less effective

IC50 [8]: > 1 µM | inhibitory effects on panel of 110 protein kinases [5]: do not have any major effects | IC50 [9]: > 1 µM | IC50 [10]: > 1 µM | IC50 [12]: 0.13 µM | IC50 [7]: > 1.25 µM
Compound: Cc1cc(C(C)Nc2ccccc2)c2nc(N3CCOCC3)cc(=O)n2c1 (stereo not shown) [TGX-221]
concentration required to induce reduction in Akt/PKB activation [11]: 2 µM | inhibition of insulin-stimulated activation of Akt/PKB [6]: partial inhibitory effect | inhibition of insulin-stimulated phosphorylation of Akt/PKB Ser473 and Thr308 [6]: not inhibited

Compound: COC[C@H]1OC(=O)c2coc3c2[C@@]1(C)C1=C(C3=O)[C@@H]2CCC(=O)[C@@]2(C)C[C@H]1OC(C)=O [wortmannin]
inhibition of insulin-stimulated phosphorylation of Akt/PKB Ser473 and Thr308 [6]: effective
